Assay results published in PMC8481180 (Clinical Drug Investigation, 2021).
“Also recorded” adds a separate entry of the source. Like-named read-outs stand apart in the source and are kept apart here.

Legend:
[1] = type: in vivo, human; conditions: for Tmax: median (range)
Method in brief: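 Oral suspension given fasted (10 h overnight), 6 subjects per dose. Blood (2 mL, K₂-EDTA) was taken pre-dose and 0.5–48 h after the first and Day-10 doses. Day-10 urine was collected pre-dose and over 0–3, 3–6, 6–12 and 12–24 h. Analysis used validated methods and non-compartmental methods with actual sampling times. AUC was by log-linear trapezoidal rule.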

[2] = Pharmacokinetics in healthy non-Japanese subjects; type: in vivo, human; conditions: for AUCτ, non-Japanese geometric mean, body weight normalized to 70 kg: Day 10
[3] = Comparison of pharmacokinetics, Japanese versus non-Japanese subjects; type: in vivo, human; conditions: Day 10
Method in brief: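 Day-10 Japanese multiple-dose pharmacokinetic parameters were compared with a prior Phase I non-Japanese study (MAD part). Parameters were log-transformed to give geometric mean ratios with 90% confidence intervals. Cmax and AUCτ were also normalised to 70 kg body weight. Six subjects per cohort.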

LTE4 in urine = assay: Creatine-normalized urine LTE4 quantification; type: in vivo, human
Method in brief: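 Urinary LTE₄ was normalised to creatinine. On Days 1 and 10, samples were a pre-dose spot, pooled 0–3, 3–6, 6–9 and 9–12 h collections, and spots at 24 and 36 h. Only pre-dose spots were taken on Days 3–9. Inhibition was related to plasma exposure after oral doses of 60–600 mg.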

[4] = Clinical safety and tolerability in healthy Japanese subjects; type: in vivo, human
Method in brief: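 Randomised, placebo-controlled: four cohorts of 8 (6 active, 2 placebo) received an oral amorphous suspension once on Day 1, then once daily on Days 3–10, fasted. Assessments were adverse events, vital signs, ECG, telemetry and routine clinical laboratory tests. They were taken before and at scheduled times after dosing and at follow-up 7–10 days after the final dose.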

[5] = cited from earlier work
[6] = SMAD study, fasting and fed healthy volunteers; cited from earlier work
[7] = Japanese, 60 mg OD, Day 1, geometric mean (CV%)
[8] = Japanese, 60 mg OD, Day 10, geometric mean (CV%)
[9] = Japanese, 180 mg OD, Day 1, geometric mean (CV%)
[10] = Japanese, 180 mg OD, Day 10, geometric mean (CV%)
[11] = Japanese, 360 mg OD, Day 1, geometric mean (CV%)
[12] = Japanese, 360 mg OD, Day 10, geometric mean (CV%)
[13] = Japanese, 600 mg OD, Day 1, geometric mean (CV%)
[14] = Japanese, 600 mg OD, Day 10, geometric mean (CV%)

Cc1cc(-c2ccc(C(=O)[C@@H]3CCCC[C@H]3C(=O)Nc3cnn4c3C(=O)NCC4)cc2)n[nH]1 [AZD5718]
AUCτ, Japanese geometric mean, body weight normalized to 70 kg ([1]; 60 mg, Day 10): 1056.0 nmol·h/L
AUCτ, Japanese geometric mean, body weight normalized to 70 kg ([1]; 180 mg, Day 10): 5896.7 nmol·h/L
AUCτ, Japanese geometric mean, body weight normalized to 70 kg ([1]; 360 mg, Day 10): 14,981.4 nmol∙h/L
AUCτ, Japanese geometric mean, body weight normalized to 70 kg ([1]; 600 mg, Day 10): 25,893.0 nmol∙h/L
Cmax ([1]; Japanese, 60 mg OD oral suspension, Day 1, geometric mean (CV%), n = 6): 140 nM
AUCτ [1, 7]: 862.9 (35.8) nmol∙h/L
CL/F [1, 7]: 142.1 (33.5) L/h
t½ [1, 7]: 10.1 (44.0) h
Tmax ([1]; Japanese, 60 mg OD, Day 1): 1.0 (1.0, 3.0) h
AUCτ [1, 8]: 1140.5 (25.5) nmol∙h/L
CL/F [1, 8]: 117.8 (25.5) L/h
CLR [1, 8]: 0.8 (22.5) L/h
Cmax [1, 8]: 159 nM
t½ [1, 8]: 12.8 (47.0) h
Tmax ([1]; Japanese, 60 mg OD, Day 10): 2.0 (1.0, 3.0) h
AUCτ [1, 9]: 4739.4 (33.3) nmol∙h/L
CL/F [1, 9]: 82.2 (35.8) L/h
Cmax [1, 9]: 1280 nM
t½ [1, 9]: 8.5 (47.9) h
Tmax ([1]; Japanese, 180 mg OD, Day 1): 1.0 (0.5, 2.0) h
AUCτ [1, 10]: 6724.5 (32.0) nmol∙h/L
CL/F [1, 10]: 60.0 (32.0) L/h
CLR [1, 10]: 0.8 (38.4) L/h
Cmax [1, 10]: 1570 nM
t½ [1, 10]: 8.6 (23.6) h
Tmax ([1]; Japanese, 180 mg OD, Day 10): 1.5 (1.0, 2.0) h
AUCτ [1, 11]: 8971.1 (47.6) nmol∙h/L
CL/F [1, 11]: 84.3 (51.7) L/h
Cmax [1, 11]: 2200 nM
t½ [1, 11]: 15.0 (100.5) h
Tmax ([1]; Japanese, 360 mg OD, Day 1): 1.0 (1.0, 2.1) h
AUCτ [1, 12]: 15,847.3 (47.8) nmol∙h/L
CL/F [1, 12]: 50.9 (47.8) L/h
CLR [1, 12]: 0.9 (21.0) L/h
Cmax [1, 12]: 3460 nM
t½ [1, 12]: 10.5 (29.1) h
Tmax ([1]; Japanese, 360 mg OD, Day 10): 2.0 (1.0, 3.0) h
AUCτ [1, 13]: 17,592.6 (39.9) nmol∙h/L
CL/F [1, 13]: 74.1 (40.0) L/h
Cmax [1, 13]: 5180 nM
t½ [1, 13]: 7.4 (25.5) h
Tmax ([1]; Japanese, 600 mg OD, Day 1): 1.0 (1.0, 2.0) h
AUCτ [1, 14]: 27,349.3 (48.8) nmol∙h/L
CL/F [1, 14]: 49.1 (48.8) L/h
CLR [1, 14]: 0.8 (16.8) L/h
Cmax [1, 14]: 6150 nM
t½ [1, 14]: 8.5 (35.1) h
Tmax ([1]; Japanese, 600 mg OD, Day 10): 1.0 (1.0, 2.0) h
Tmax (median) across doses ([1]; Japanese, 60–600 mg oral, fasted): 1 to 2 h
accumulation in AUCτ ([1]; Japanese, Day 10 versus Day 1, all doses): 32–77%
time to steady-state plasma concentrations ([1]; Japanese, once-daily dosing): 3 to 4 days
Cmax ([1]; read-out: Cmax, Japanese geometric mean, body weight normalized to 70 kg, 60 mg, Day 10): 147 nM
Cmax ([1]; read-out: Cmax, Japanese geometric mean, body weight normalized to 70 kg, 180 mg, Day 10): 1370 nM
Cmax ([1]; read-out: Cmax, Japanese geometric mean, body weight normalized to 70 kg, 360 mg, Day 10): 3270 nM
Cmax ([1]; read-out: Cmax, Japanese geometric mean, body weight normalized to 70 kg, 600 mg, Day 10): 5820 nM
AUCτ, non-Japanese geometric mean, body weight normalized to 70 kg ([2]; 60 mg): 1464.7 nmol·h/L
AUCτ, non-Japanese geometric mean, body weight normalized to 70 kg ([2]; 180 mg): 5837.1 nmol·h/L
AUCτ, non-Japanese geometric mean, body weight normalized to 70 kg ([2]; 360 mg): 14,647.6 nmol∙h/L
AUCτ, non-Japanese geometric mean, body weight normalized to 70 kg ([2]; 600 mg): 24,956.5 nmol∙h/L
Cmax ([2]; read-out: Cmax, non-Japanese geometric mean, body weight normalized to 70 kg, 60 mg, Day 10): 232 nM
Cmax ([2]; read-out: Cmax, non-Japanese geometric mean, body weight normalized to 70 kg, 180 mg, Day 10): 1420 nM
Cmax ([2]; read-out: Cmax, non-Japanese geometric mean, body weight normalized to 70 kg, 360 mg, Day 10): 3680 nM
Cmax ([2]; read-out: Cmax, non-Japanese geometric mean, body weight normalized to 70 kg, 600 mg, Day 10): 6130 nM
AUCτ GMR Japanese versus non-Japanese, % (90% CI) ([3]; 60 mg): 82 (63–108) %
AUCτ GMR Japanese versus non-Japanese, % (90% CI), body weight normalized to 70 kg ([3]; 60 mg): 72 (55–95) %
Cmax GMR Japanese versus non-Japanese, % (90% CI) ([3]; 60 mg): 72 (54–97) %
Cmax GMR Japanese versus non-Japanese, % (90% CI), body weight normalized to 70 kg ([3]; 60 mg): 63 (48–84) %
AUCτ GMR Japanese versus non-Japanese, % (90% CI) ([3]; 180 mg): 131 (88–196) %
AUCτ GMR Japanese versus non-Japanese, % (90% CI), body weight normalized to 70 kg ([3]; 180 mg): 101 (71–144) %
Cmax GMR Japanese versus non-Japanese, % (90% CI) ([3]; 180 mg): 126 (82–195) %
Cmax GMR Japanese versus non-Japanese, % (90% CI), body weight normalized to 70 kg ([3]; 180 mg): 97 (65–145) %
AUCτ GMR Japanese versus non-Japanese, % (90% CI) ([3]; 360 mg): 124 (83–186) %
AUCτ GMR Japanese versus non-Japanese, % (90% CI), body weight normalized to 70 kg ([3]; 360 mg): 102 (70–149) %
Cmax GMR Japanese versus non-Japanese, % (90% CI) ([3]; 360 mg): 108 (72–162) %
Cmax GMR Japanese versus non-Japanese, % (90% CI), body weight normalized to 70 kg ([3]; 360 mg): 89 (60–131) %
AUCτ GMR Japanese versus non-Japanese, % (90% CI) ([3]; 600 mg): 118 (73–190) %
AUCτ GMR Japanese versus non-Japanese, % (90% CI), body weight normalized to 70 kg ([3]; 600 mg): 104 (69–156) %
Cmax GMR Japanese versus non-Japanese, % (90% CI) ([3]; 600 mg): 108 (66–178) %
Cmax GMR Japanese versus non-Japanese, % (90% CI), body weight normalized to 70 kg ([3]; 600 mg): 95 (64–142) %
time at which level of full LTE4 inhibition achieved (LTE4 in urine; Japanese, after the first dose, all doses): 8 h
sustained reduction in LTE4 in urine (LTE4 in urine; Japanese, all doses): above 80%
inhibition of LTE4 in urine after the first dose (LTE4 in urine; Japanese, all doses (60–600 mg)): > 80%
time of maximum reduction in LTE4 in urine post-dose (LTE4 in urine; after first dose, both Japanese and non-Japanese subjects): ≤ 12 h
urinary LTE4 inhibition versus AZD5718 exposure (LTE4 in urine; single and multiple doses, at plasma concentrations in the lower nM range): > 80%
serious adverse events ([4]; Japanese, 60, 180, 360, 600 mg): No serious AEs
vital signs, ECG, telemetry, laboratory results ([4]; Japanese, all doses): no clinically significant trends
tolerability ([4]; Japanese, single and multiple oral doses 60, 180, 360, 600 mg): No clinically relevant safety and tolerability findings; also recorded: safe, well tolerated
time to steady-state levels ([5]; SMAD study, once-daily dosing): 2 to 3 days
terminal half-life ([5]; SMAD study): 10 h
AUCτ, non-Japanese geometric mean ([5]; non-Japanese, 60 mg multiple dosing, Day 10): 1386.3 nmol·h/L
AUCτ, non-Japanese geometric mean ([5]; non-Japanese, 180 mg multiple dosing, Day 10): 5128.4 nmol·h/L
AUCτ, non-Japanese geometric mean ([5]; non-Japanese, 360 mg multiple dosing, Day 10): 12,764.7 nmol∙h/L
AUCτ, non-Japanese geometric mean ([5]; non-Japanese, 600 mg multiple dosing, Day 10): 23,175.0 nmol∙h/L
Cmax ([5]; read-out: Cmax, non-Japanese geometric mean, non-Japanese, 60 mg multiple dosing, Day 10): 220 nM
tolerability [6]: well tolerated
